From ChEMBL document CHEMBL3856220, “Synthesis and antileishmanial activity of C7- and C12-functionalized dehydroabietylamine derivatives” (Eur J Med Chem, 2016)

Legend:
Leishmania amazonensis [1] = experiment: Leishmanicidal activity against promastigote form of Leishmania amazonensis MHOM/Br/79/Maria after 48 hrs by resazurin dye-based fluorometric method; assay type: functional
How it was run: (§1)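 Promastigotes grown in Schneider's medium with 10% heat-inactivated FBS at 26 °C. 2.5×10^5 parasites/well. DMSO stocks at 100 mg/mL, diluted 1:2 in medium to final 100–0.78 µg/mL. 48 h at 26 °C, then 2.5 mM resazurin (20 µL) for 3 h. Fluorescence read at ex 535/em 590 nm, with growth inhibition corrected for signal-to-noise. Triplicates; IC50 by probit analysis.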

Leishmania amazonensis [2] = experiment: Leishmanicidal activity against amastigote form of Leishmania amazonensis MHOM/Br/79/Maria infected in mouse J774 cells after 48 hrs by resazurin dye-based fluorometric method; assay type: functional, cell-based; settings: J774, 48 h
How it was run: (§2)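 5×10^4 macrophages in RPMI-1640 infected with 5×10^5 promastigotes. L. infantum infection was 48 h at 37 °C; L. amazonensis was 24 h at 33 °C then 24 h at 37 °C. Free parasites washed off with RPMI-HEPES pH 7.4. Compound at 100–0.78 µg/mL (final), 48 h at 37 °C. Cells lysed with 0.02% SDS, then 3 days at 26 °C in Schneider's medium. Resazurin 3 h, fluorescence read. Triplicates; IC50 by probit analysis.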

[3] = Cytotoxicity against mouse J774 cells assessed as reduction of cell viability after 48 hrs by resazurin dye-based fluorometric method; assay type: toxicity
How it was run: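 J774 murine macrophages grown in RPMI-1640 with 10% heat-inactivated FBS, penicillin/streptomycin, 37 °C, 5% CO2, and harvested mechanically at pre-confluence. Seeded at 5×10^4 cells/well and allowed to attach 2 h. Compound added at 100–0.78 µg/mL (1:2 series, final), 48 h exposure. Resazurin 2.5 mM (20 µL) then 3 h, fluorescence read. Triplicates. CC50 = 50% viability loss versus untreated.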

Leishmania infantum [4] = experiment: Leishmanicidal activity against amastigote form of Leishmania infantum MCAN/ES/96/BCN150 infected in mouse J774 cells after 48 hrs by resazurin dye-based fluorometric method; assay type: functional, cell-based; settings: MCAN/ES/96/BCN150, J774, 48 h; how it was run: as §2
[5] = Selectivity index, ratio of CC50 for mouse J774 cells to IC50 for amastigote form of Leishmania amazonensis MHOM/Br/79/Maria infected in mouse J774 cells; assay type: functional
How it was run: (§3)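 Selectivity index computed as CC50 from the J774 resazurin viability assay divided by IC50 from the matching promastigote or intracellular amastigote resazurin assay.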

[6] = Selectivity index, ratio of CC50 for mouse J774 cells to IC50 for promastigote form of Leishmania amazonensis MHOM/Br/79/Maria; assay type: functional; how it was run: as §3
[7] = Selectivity index, ratio of CC50 for mouse J774 cells to IC50 for promastigote form of Leishmania infantum MCAN/ES/96/BCN150; assay type: functional; how it was run: as §3
Leishmania donovani [8] = experiment: Leishmanicidal activity against promastigote form of Leishmania donovani MHOM/IN/80/DD8 after 48 hrs by resazurin dye-based fluorometric method; assay type: functional; settings: MHOM/IN/80/DD8, 48 h; how it was run: as §1
Leishmania guyanensis = experiment: Leishmanicidal activity against promastigote form of Leishmania guyanensis 141/93 after 48 hrs by resazurin dye-based fluorometric method; assay type: functional; settings: 141/93, 48 h; how it was run: as §1
[9] = Selectivity index, ratio of CC50 for mouse J774 cells to IC50 for promastigote form of Leishmania guyanensis 141/93; assay type: functional; how it was run: as §3
Leishmania infantum [10] = experiment: Leishmanicidal activity against promastigote form of Leishmania infantum MCAN/ES/96/BCN150 after 48 hrs by resazurin dye-based fluorometric method; assay type: functional; settings: MCAN/ES/96/BCN150, 48 h; how it was run: as §1
[11] = Selectivity index, ratio of CC50 for mouse J774 cells to IC50 for amastigote form of Leishmania infantum MCAN/ES/96/BCN150 infected in mouse J774 cells; assay type: functional; how it was run: as §3
[12] = Selectivity index, ratio of CC50 for mouse J774 cells to IC50 for promastigote form of Leishmania donovani MHOM/IN/80/DD8; assay type: functional; how it was run: as §3
Leishmania infantum [13] = experiment: Potency index, ratio of miltefosine IC50 to compound IC50 for amastigote form of Leishmania infantum MCAN/ES/96/BCN150 infected in mouse J774 cells; assay type: functional
Leishmania infantum [14] = experiment: Antileishmanial activity against amastigote form of Leishmania infantum MCAN/ES/2001/UCM-10 infected in mouse J774.2 cells after 72 hrs by Giemsa staining-based assay; assay type: functional, cell-based; settings: MCAN/ES/2001/UCM-10, J774.2, 72 h
Leishmania braziliensis = experiment: Antileishmanial activity against amastigote form of Leishmania braziliensis MHOM/BR/1975/M2904 infected in mouse J774.2 cells after 72 hrs by Giemsa staining-based assay; assay type: functional, cell-based; settings: MHOM/BR/75/M2904, J774.2, 72 h
Leishmania donovani [15] = experiment: Antileishmanial activity against promastigote form of Leishmania donovani after 48 hrs by Alamar blue assay; assay type: functional
How it was run: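 Promastigotes grown at 26 °C in Schneider's insect medium with 10% heat-inactivated FBS and penicillin/streptomycin, seeded at 2.5×10^5/well. Exposed to 1:2 serial dilutions (100–0.78 µg/mL final; DMSO stocks) for 48 h at 26 °C, then 2.5 mM resazurin added for 3 h. Fluorescence read at 535/590 nm; inhibition relative to untreated minus background. Triplicates; IC50 by probit; miltefosine reference.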

| Structure (SMILES) | IC50 (Leishmania amazonensis [1]) [µM] | IC50 (Leishmania amazonensis [2]) [µM] | CC50 at 48 h [3] [µM] | IC50 (Leishmania infantum [4]) [µM] | Ratio CC50/IC50 [5] | Ratio CC50/IC50 [6] | Ratio CC50/IC50 [7] | IC50 (Leishmania donovani [8]) [µM] | IC50 (Leishmania guyanensis) [µM] | Ratio CC50/IC50 [9] | IC50 (Leishmania infantum [10]) [µM] | Ratio CC50/IC50 [11] | Ratio CC50/IC50 [12] | Ratio IC50 (Leishmania infantum [13]) | IC50 (Leishmania infantum [14]) [µM] | IC50 (Leishmania braziliensis) [µM] | IC50 (Leishmania donovani [15]) [µM] |
| --- | --- | --- | --- | --- | --- | --- | --- | --- | --- | --- | --- | --- | --- | --- | --- | --- | --- |
| CC(C)c1cc2c(cc1[N+](=O)[O-])[C@@]1(C)CCC[C@@](C)(CNC(=O)c3ccccc3)[C@@H]1CC2=O | 12.2 | 3.7 | > 200 | 17.5 | >54 | >16 | >8 | 5.4 | 38.5 | >5 | 23.9 | >11 | >37 | – | – | – | – |
| CC(C)c1ccc2c(c1)C(=O)C[C@H]1[C@](C)(CNC(=O)c3ccccc3)CCC[C@]21C | 4.9 | 3 | > 200 | 2.5 | >67 | >41 | >23 | 4 | 8.6 | >23 | 8.7 | >80 | >50 | 23 | – | – | – |
| CC(C)c1cc2c(cc1[N+](=O)[O-])[C@@]1(C)CCC[C@@](C)(CNC(=O)c3ccccc3)[C@@H]1CC2 | 20.7 | 3.5 | > 200 | 3.3 | >57 | >10 | >18 | 3.2 | 94.5 | >2 | 11.1 | >61 | >62 | 18 | – | – | – |
| CC(=O)NC[C@]1(C)CCC[C@]2(C)c3ccc(C(C)C)cc3CC[C@@H]12 | – | – | 21.6 | – | – | – | – | – | – | – | – | – | – | – | – | – | – |
| CC(C)c1ccc2c(c1)CC[C@H]1[C@](C)(CNC(=O)c3ccccc3)CCC[C@]21C | 3.7 | 5 | > 200 | 4.7 | >40 | >54 | >64 | 2.2 | 20.4 | >10 | 3.1 | >42 | >90 | – | – | – | – |
| COC(=O)C[C@@]1(C)CCC[C@]2(C)c3cc(O)c(C(C)C)cc3CC[C@@H]12 | – | – | – | – | – | – | – | – | – | – | – | – | – | – | 22.3 to 35 | 22.3 to 35 | – |
| CC(=O)NC[C@]1(C)CCC[C@]2(C)c3ccc(C(C)C)cc3C(=O)C[C@@H]12 | – | – | 72.3 | – | – | – | – | – | – | – | – | – | – | – | – | – | – |
| CC(=O)NC[C@]1(C)CCC[C@]2(C)c3ccc(C(C)C)cc3-c3[nH]c4ccc(F)cc4c3[C@@H]12 | 4 | – | 28.8 | – | – | 7.2 | 19.2 | 2.8 | – | – | 1.5 | – | 10.3 | – | – | – | – |
| CC(=O)NC[C@]1(C)CCC[C@]2(C)c3cc([N+](=O)[O-])c(C(C)C)cc3C(=O)C[C@@H]12 | – | – | 39.2 | – | – | – | – | – | – | – | – | – | – | – | – | – | – |
| COC(=O)C[C@]1(C)CCC[C@]2(C)c3cc(O)c(C(C)C)cc3CC[C@@H]12 | – | – | – | – | – | – | – | – | – | – | – | – | – | – | 22.3 to 35 | 22.3 to 35 | – |
| CC(=O)NC[C@]1(C)CCC[C@]2(C)c3cc([N+](=O)[O-])c(C(C)C)cc3CC[C@@H]12 | – | – | 13.7 | – | – | – | – | – | – | – | – | – | – | – | – | – | – |
| CC(C)c1ccc2c(c1)CC[C@H]1[C@](C)(CN)CCC[C@]21C | – | – | 14.5 | – | – | – | – | – | – | – | – | – | – | – | – | – | – |
| CC(C)c1cc2c(cc1O)[C@@]1(C)CCCC(C)(C)[C@@H]1CC2 [FERRUGINOL] | – | – | – | – | – | – | – | – | – | – | – | – | – | – | – | – | 12.2 |
| CCCCCCCCCCCCCCCCOP(=O)([O-])OCC[N+](C)(C)C [MILTEFOSINE] | 47.7 | 16.5 | 136 | 58.1 | 8.2 | 2.9 | 40.1 | 0.15 | 18.2 | 7.5 | 3.4 | 2.3 | 909 | – | – | – | – |
